Test results as given in ChEMBL document CHEMBL1154290, “Synthesis and in vitro autoradiographic evaluation of a novel high-affinity radioiodinated ligand for imaging brain cannabinoid subtype-1 receptors” (Bioorg Med Chem Lett, 2009).

What was measured:
[1] = target: Muscarinic acetylcholine receptor M1 (Homo sapiens) (UniProt P11229); assay: Displacement of [3H]QNB from Muscarinic acetylcholine receptor M1 at 10 uM by scintillation counting; conditions: tested as the 125I-labelled form
Method in brief: (§1)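 Receptor-panel selectivity screen: test ligand at a single 10 μM concentration. Each site is assayed by inhibition of binding of its radioligand, read out as percent inhibition (n = 4).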

[2] = target: Sodium-dependent noradrenaline transporter (Homo sapiens) (UniProt P23975); assay: Displacement of [3H]Nisoxetine from NET at 10 uM by scintillation counting; conditions: tested as the 125I-labelled form; method in brief: as §1
[3] = target: 5-hydroxytryptamine receptor 5A (Homo sapiens) (UniProt P47898); assay: Displacement of [3H]LSD from 5HT5A (receptor) at 10 uM by scintillation counting; conditions: tested as the 125I-labelled form; method in brief: as §1
[4] = target: 5-hydroxytryptamine receptor 2C (Homo sapiens) (UniProt P28335); assay: Displacement of [3H]Mesulergine from 5HT2C (receptor) at 10 uM by scintillation counting; conditions: tested as the 125I-labelled form; method in brief: as §1
[5] = target: Muscarinic acetylcholine receptor M2 (Homo sapiens) (UniProt P08172); assay: Displacement of [3H]QNB from Muscarinic acetylcholine receptor M2 at 10 uM by scintillation counting; conditions: tested as the 125I-labelled form; method in brief: as §1
[6] = target: Vasopressin V1b receptor (Homo sapiens) (UniProt P47901); assay: Displacement of [3H]vasopressin from vasopressin1B receptor at 10 uM by scintillation counting; conditions: tested as the 125I-labelled form; method in brief: as §1
[7] = target: Muscarinic acetylcholine receptor M4 (Homo sapiens) (UniProt P08173); assay: Displacement of [3H]QNB from Muscarinic acetylcholine receptor M4 at 10 uM by scintillation counting; conditions: tested as the 125I-labelled form; method in brief: as §1
[8] = target: Beta-3 adrenergic receptor (Homo sapiens) (UniProt P13945); assay: Displacement of [125I]Iodopindolol from beta3 adrenergic receptor at 10 uM by scintillation counting; conditions: tested as the 125I-labelled form
[9] = target: 5-hydroxytryptamine receptor 2C (Homo sapiens) (UniProt P28335); assay: Inhibition of radioligand binding to 5HT1C (receptor) at 10 uM; conditions: tested as the 125I-labelled form; method in brief: as §1
[10] = target: 5-hydroxytryptamine receptor 1E (Homo sapiens) (UniProt P28566); assay: Displacement of [3H]5-HT from 5HT1E (receptor) at 10 uM by scintillation counting; conditions: tested as the 125I-labelled form; method in brief: as §1
[11] = target: D(1A) dopamine receptor (Homo sapiens) (UniProt P21728); assay: Displacement of [3H]SCH233930 from dopamine D 1 ( receptor) at 10 uM by scintillation counting; conditions: tested as the 125I-labelled form; method in brief: as §1
[12] = target: Beta-2 adrenergic receptor (Homo sapiens) (UniProt P07550); assay: Displacement of [125I]Iodopindolol from beta2 adrenergic receptor at 10 uM by scintillation counting; conditions: tested as the 125I-labelled form
[13] = target: Muscarinic acetylcholine receptor M3 (Homo sapiens) (UniProt P20309); assay: Displacement of [3H]QNB from Muscarinic acetylcholine receptor M3 at 10 uM by scintillation counting; conditions: tested as the 125I-labelled form; method in brief: as §1
[14] = target: D(4) dopamine receptor (Homo sapiens) (UniProt P21917); assay: Displacement of [3H]N-methylspiperone from dopamine D 4 ( receptor) at 10 uM by scintillation counting; conditions: tested as the 125I-labelled form; method in brief: as §1
[15] = target: Muscarinic acetylcholine receptor M5 (Homo sapiens) (UniProt P08912); assay: Displacement of [3H]QNB from Muscarinic acetylcholine receptor M5 at 10 uM by scintillation counting; conditions: tested as the 125I-labelled form; method in brief: as §1
[16] = target: Alpha-1B adrenergic receptor (Homo sapiens) (UniProt P35368); assay: Displacement of [3H]Prazosin from alpha-1B adrenergic receptor at 10 uM by scintillation counting; conditions: tested as the 125I-labelled form; method in brief: as §1
[17] = target: 5-hydroxytryptamine receptor 3A (Homo sapiens) (UniProt P46098); assay: Displacement of [3H]LY278584 from 5HT3 (receptor) at 10 uM by scintillation counting; conditions: tested as the 125I-labelled form; method in brief: as §1
[18] = target: 5-hydroxytryptamine receptor 1B (Homo sapiens) (UniProt P28222); assay: Displacement [3H]GR127543 from 5HT1B (receptor) at 10 uM by scintillation counting; conditions: tested as the 125I-labelled form; method in brief: as §1
[19] = target: Alpha-2B adrenergic receptor (Homo sapiens) (UniProt P18089); assay: Displacement of [3H]Clonidine from alpha-2B adrenergic receptor at 10 uM by scintillation counting; conditions: tested as the 125I-labelled form; method in brief: as §1
[20] = target: 5-hydroxytryptamine receptor 6 (Homo sapiens) (UniProt P50406); assay: Displacement of [3H]LSD from 5HT6 (receptor) at 10 uM by scintillation counting; conditions: tested as the 125I-labelled form; method in brief: as §1
[21] = target: Histamine H2 receptor (Homo sapiens) (UniProt P25021); assay: Displacement of [3H]Pyrilamine from histamine H2 (receptor) at 10 uM by scintillation counting; conditions: tested as the 125I-labelled form; method in brief: as §1
[22] = target: Vasopressin V1a receptor (Homo sapiens) (UniProt P37288); assay: Displacement of [3H]vasopressin from vasopressin1A receptor at 10 uM by scintillation counting; conditions: tested as the 125I-labelled form; method in brief: as §1
[23] = target: Histamine H1 receptor (Homo sapiens) (UniProt P35367); assay: Displacement of [3H]Pyrilamine from histamine H1 (receptor) at 10 uM by scintillation counting; conditions: tested as the 125I-labelled form; method in brief: as §1
[24] = target: D(2) dopamine receptor (Homo sapiens) (UniProt P14416); assay: Displacement of [3H]N-methylspiperone from dopamine D 2( receptor) at 10 uM by scintillation counting; conditions: tested as the 125I-labelled form; method in brief: as §1
[25] = target: Beta-1 adrenergic receptor (Homo sapiens) (UniProt P08588); assay: Displacement of [125I]Iodopindolol from beta-1 adrenergic receptor at 10 uM by scintillation counting; conditions: tested as the 125I-labelled form
[26] = target: 5-hydroxytryptamine receptor 2A (Homo sapiens) (UniProt P28223); assay: Displacement of [3H]Ketanserin from 5HT2A (receptor) at 10 uM by scintillation counting; conditions: tested as the 125I-labelled form; method in brief: as §1
[27] = target: Histamine H3 receptor (Homo sapiens) (UniProt Q9Y5N1); assay: Displacement of [3H]alpha-methylhistamine from histamine H3 (receptor) at 10 uM by scintillation counting; conditions: tested as the 125I-labelled form; method in brief: as §1
[28] = target: Histamine H4 receptor (Homo sapiens) (UniProt Q9H3N8); assay: Displacement of [3H]Histamine from histamine H4 (receptor) at 10 uM by scintillation counting; conditions: tested as the 125I-labelled form; method in brief: as §1
[29] = target: 5-hydroxytryptamine receptor 1D (Homo sapiens) (UniProt P28221); assay: Displacement [3H]GR127543 from 5HT1D (receptor) at 10 uM by scintillation counting; conditions: tested as the 125I-labelled form; method in brief: as §1
[30] = target: Alpha-1A adrenergic receptor (Homo sapiens) (UniProt P35348); assay: Displacement of [3H]Prazosin from alpha-1A adrenergic receptor at 10 uM by scintillation counting; conditions: tested as the 125I-labelled form; method in brief: as §1
[31] = target: 5-hydroxytryptamine receptor 7 (Homo sapiens) (UniProt P34969); assay: Displacement of [3H]LSD from 5HT7 (receptor) at 10 uM by scintillation counting; conditions: tested as the 125I-labelled form; method in brief: as §1
[32] = Displacement of [3H]DTG from […] opioid receptor at 10 uM by scintillation counting; conditions: tested as the 125I-labelled form; method in brief: as §1
[33] = target: 5-hydroxytryptamine receptor 2B (Homo sapiens) (UniProt P41595); assay: Displacement of [3H]LSD from 5HT2B (receptor) at 10 uM by scintillation counting; conditions: tested as the 125I-labelled form; method in brief: as §1
[34] = target: Alpha-2A adrenergic receptor (Homo sapiens) (UniProt P08913); assay: Displacement of [3H]Clonidine from alpha-2A adrenergic receptor at 10 uM by scintillation counting; conditions: tested as the 125I-labelled form; method in brief: as §1
[35] = target: Sigma non-opioid intracellular receptor 1 (Homo sapiens) (UniProt Q99720); assay: Displacement of [3H]Pentazocine from sigma1 opioid receptor at 10 uM by scintillation counting; conditions: tested as the 125I-labelled form; method in brief: as §1
[36] = target: Vasopressin V2 receptor (Homo sapiens) (UniProt P30518); assay: Displacement of [3H]vasopressin from vasopressin2 receptor at 10 uM by scintillation counting; conditions: tested as the 125I-labelled form; method in brief: as §1
[37] = target: Delta-type opioid receptor (Homo sapiens) (UniProt P41143); assay: Displacement of [3H]DADLE from delta opioid receptor at 10 uM by scintillation counting; conditions: tested as the 125I-labelled form; method in brief: as §1
[38] = target: D(3) dopamine receptor (Homo sapiens) (UniProt P35462); assay: Displacement of [3H]N-methylspiperone from dopamine D 3 ( receptor) at 10 uM by scintillation counting; conditions: tested as the 125I-labelled form; method in brief: as §1
[39] = target: Sodium-dependent serotonin transporter (Homo sapiens) (UniProt P31645); assay: Displacement of [3H]Citalopram from SERT at 10 uM by scintillation counting; conditions: tested as the 125I-labelled form; method in brief: as §1
Cannabinoid receptor 2 = Cannabinoid receptor 2 (Homo sapiens, UniProt P34972); assay: Displacement of [3H]CP-55940 from CB2 receptor by scintillation counting
Method in brief: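 CB2 affinity given as Ki from radioligand displacement, reported as mean ± SD of three determinations.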

Mu-type opioid receptor = Mu-type opioid receptor (Homo sapiens, UniProt P35372); assay: Displacement of [3H]DAMGO from mu opioid at 10 uM by scintillation counting
[40] = target: Alpha-2C adrenergic receptor (Homo sapiens, UniProt P18825); assay: Displacement of [125I]Iodoclonidine from alpha-2C adrenergic receptor at 10 uM by scintillation counting
[41] = target: 5-hydroxytryptamine receptor 1A (Homo sapiens, UniProt P08908); assay: Displacement of [3H]8OH-DPAT from 5HT1A receptor at 10 uM by scintillation counting
Translocator protein = Translocator protein (Homo sapiens, UniProt P30536); assay: Displacement of [3H]PK11195 from TSPO at 10 uM by scintillation counting
[42] = target: Kappa-type opioid receptor (Homo sapiens, UniProt P41145); assay: Displacement of [3H]U69593 from kappa opioid receptor at 10 uM by scintillation counting
Cannabinoid receptor 1 = Cannabinoid receptor 1 (Homo sapiens, UniProt P21554)

Sequence of 5-hydroxytryptamine receptor 2C (Homo sapiens) (P28335 whole entry): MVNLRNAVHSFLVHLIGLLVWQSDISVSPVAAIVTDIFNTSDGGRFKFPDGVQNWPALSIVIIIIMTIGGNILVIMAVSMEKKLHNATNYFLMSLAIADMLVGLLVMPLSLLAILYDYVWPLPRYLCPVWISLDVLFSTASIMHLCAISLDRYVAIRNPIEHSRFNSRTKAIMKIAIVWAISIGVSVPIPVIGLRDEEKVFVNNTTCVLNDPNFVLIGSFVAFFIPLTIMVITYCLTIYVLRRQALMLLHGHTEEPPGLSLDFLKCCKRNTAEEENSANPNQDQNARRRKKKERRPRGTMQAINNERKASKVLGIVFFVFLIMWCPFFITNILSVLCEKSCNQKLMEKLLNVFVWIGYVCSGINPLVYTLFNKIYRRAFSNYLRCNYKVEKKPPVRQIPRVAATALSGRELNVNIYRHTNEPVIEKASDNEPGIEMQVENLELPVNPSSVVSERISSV
Sequence of Muscarinic acetylcholine receptor M2 (Homo sapiens) (P08172 whole entry): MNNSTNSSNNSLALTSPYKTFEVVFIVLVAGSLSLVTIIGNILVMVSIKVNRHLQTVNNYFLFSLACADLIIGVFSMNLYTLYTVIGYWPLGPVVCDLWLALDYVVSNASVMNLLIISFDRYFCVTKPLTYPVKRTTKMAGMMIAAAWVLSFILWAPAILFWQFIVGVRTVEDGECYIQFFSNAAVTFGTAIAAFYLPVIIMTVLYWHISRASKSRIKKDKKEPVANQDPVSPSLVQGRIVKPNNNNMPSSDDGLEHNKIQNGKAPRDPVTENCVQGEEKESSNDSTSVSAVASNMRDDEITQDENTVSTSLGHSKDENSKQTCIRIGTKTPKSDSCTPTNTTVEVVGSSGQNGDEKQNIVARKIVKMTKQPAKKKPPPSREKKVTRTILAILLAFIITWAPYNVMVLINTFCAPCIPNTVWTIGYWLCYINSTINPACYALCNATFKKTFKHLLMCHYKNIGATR
Sequence of Muscarinic acetylcholine receptor M1 (Homo sapiens) (P11229 whole entry): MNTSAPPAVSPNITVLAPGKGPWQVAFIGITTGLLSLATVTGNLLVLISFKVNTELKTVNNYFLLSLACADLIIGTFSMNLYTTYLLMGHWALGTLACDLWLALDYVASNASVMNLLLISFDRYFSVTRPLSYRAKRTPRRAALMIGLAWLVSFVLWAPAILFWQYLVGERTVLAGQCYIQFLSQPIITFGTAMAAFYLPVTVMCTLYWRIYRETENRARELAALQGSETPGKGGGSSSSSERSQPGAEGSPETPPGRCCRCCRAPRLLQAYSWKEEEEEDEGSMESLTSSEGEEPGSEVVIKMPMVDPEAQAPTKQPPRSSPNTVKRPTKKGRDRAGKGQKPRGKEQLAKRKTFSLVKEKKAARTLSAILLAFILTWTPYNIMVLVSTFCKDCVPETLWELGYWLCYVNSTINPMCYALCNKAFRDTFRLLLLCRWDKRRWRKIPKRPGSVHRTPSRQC
Sequence of 5-hydroxytryptamine receptor 3A (Homo sapiens) (P46098 whole entry): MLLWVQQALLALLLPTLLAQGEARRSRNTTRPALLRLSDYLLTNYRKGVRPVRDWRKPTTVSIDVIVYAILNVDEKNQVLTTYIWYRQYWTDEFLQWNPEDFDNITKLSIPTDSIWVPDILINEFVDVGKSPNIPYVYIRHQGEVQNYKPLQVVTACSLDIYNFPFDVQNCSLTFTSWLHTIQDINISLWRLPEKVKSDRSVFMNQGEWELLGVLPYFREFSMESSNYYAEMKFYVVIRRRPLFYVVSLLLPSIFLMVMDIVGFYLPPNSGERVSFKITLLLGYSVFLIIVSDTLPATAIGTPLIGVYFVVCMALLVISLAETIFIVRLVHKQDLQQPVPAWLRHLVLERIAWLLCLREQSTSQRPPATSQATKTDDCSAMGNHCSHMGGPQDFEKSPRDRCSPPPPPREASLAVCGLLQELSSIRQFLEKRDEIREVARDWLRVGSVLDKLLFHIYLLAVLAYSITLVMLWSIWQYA
Sequence of 5-hydroxytryptamine receptor 2B (Homo sapiens) (P41595 whole entry): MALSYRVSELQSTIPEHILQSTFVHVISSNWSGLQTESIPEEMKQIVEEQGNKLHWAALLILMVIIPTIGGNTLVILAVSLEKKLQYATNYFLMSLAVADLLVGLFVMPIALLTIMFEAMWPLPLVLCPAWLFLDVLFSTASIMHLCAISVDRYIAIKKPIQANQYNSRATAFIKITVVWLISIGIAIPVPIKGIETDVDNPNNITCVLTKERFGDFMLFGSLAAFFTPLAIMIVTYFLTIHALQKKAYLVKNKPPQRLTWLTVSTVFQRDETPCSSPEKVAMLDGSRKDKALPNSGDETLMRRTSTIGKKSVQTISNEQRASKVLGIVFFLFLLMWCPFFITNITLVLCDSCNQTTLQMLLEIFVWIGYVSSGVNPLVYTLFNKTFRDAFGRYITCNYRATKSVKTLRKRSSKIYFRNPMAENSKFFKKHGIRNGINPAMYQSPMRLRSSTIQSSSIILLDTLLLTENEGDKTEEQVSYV
Sequence of Muscarinic acetylcholine receptor M4 (Homo sapiens) (P08173 whole entry): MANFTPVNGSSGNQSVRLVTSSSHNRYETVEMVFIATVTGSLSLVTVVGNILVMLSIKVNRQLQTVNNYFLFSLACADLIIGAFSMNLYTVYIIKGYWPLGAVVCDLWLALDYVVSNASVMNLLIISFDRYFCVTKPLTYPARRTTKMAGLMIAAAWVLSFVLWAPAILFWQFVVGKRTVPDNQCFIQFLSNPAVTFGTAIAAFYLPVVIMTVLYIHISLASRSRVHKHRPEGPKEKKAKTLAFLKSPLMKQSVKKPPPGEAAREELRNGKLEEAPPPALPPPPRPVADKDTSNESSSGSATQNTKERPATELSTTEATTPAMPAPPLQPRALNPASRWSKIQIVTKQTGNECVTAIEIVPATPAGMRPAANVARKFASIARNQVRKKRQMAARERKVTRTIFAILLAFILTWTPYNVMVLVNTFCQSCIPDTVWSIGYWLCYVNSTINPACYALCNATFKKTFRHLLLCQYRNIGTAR
Sequence of Alpha-1B adrenergic receptor (Homo sapiens) (P35368 whole entry): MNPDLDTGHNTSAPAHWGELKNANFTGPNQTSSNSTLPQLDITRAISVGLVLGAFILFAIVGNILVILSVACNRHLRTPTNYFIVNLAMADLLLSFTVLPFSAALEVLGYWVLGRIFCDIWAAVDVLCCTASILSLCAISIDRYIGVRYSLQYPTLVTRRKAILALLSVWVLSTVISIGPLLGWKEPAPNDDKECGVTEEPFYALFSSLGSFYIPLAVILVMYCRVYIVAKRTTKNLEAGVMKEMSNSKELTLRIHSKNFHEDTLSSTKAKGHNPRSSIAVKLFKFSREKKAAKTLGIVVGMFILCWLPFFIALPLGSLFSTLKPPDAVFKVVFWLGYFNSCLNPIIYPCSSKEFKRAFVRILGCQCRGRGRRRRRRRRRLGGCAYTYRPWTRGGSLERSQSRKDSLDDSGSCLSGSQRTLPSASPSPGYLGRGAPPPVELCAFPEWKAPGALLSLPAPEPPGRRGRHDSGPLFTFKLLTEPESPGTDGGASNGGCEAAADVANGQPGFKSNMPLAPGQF
Sequence of D(2) dopamine receptor (Homo sapiens) (P14416 whole entry): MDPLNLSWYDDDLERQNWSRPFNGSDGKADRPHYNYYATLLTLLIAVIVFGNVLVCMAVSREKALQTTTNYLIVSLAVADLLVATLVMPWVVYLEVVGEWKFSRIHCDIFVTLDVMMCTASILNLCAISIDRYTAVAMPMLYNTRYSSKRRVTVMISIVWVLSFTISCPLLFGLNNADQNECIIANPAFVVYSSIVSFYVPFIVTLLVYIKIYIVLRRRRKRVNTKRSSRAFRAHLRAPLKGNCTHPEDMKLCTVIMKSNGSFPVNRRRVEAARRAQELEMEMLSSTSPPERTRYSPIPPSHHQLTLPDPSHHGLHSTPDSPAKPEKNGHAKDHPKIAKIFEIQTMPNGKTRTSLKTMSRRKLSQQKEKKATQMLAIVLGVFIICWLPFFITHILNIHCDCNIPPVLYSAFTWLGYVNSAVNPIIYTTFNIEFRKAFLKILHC
Sequence of Muscarinic acetylcholine receptor M5 (Homo sapiens) (P08912 whole entry): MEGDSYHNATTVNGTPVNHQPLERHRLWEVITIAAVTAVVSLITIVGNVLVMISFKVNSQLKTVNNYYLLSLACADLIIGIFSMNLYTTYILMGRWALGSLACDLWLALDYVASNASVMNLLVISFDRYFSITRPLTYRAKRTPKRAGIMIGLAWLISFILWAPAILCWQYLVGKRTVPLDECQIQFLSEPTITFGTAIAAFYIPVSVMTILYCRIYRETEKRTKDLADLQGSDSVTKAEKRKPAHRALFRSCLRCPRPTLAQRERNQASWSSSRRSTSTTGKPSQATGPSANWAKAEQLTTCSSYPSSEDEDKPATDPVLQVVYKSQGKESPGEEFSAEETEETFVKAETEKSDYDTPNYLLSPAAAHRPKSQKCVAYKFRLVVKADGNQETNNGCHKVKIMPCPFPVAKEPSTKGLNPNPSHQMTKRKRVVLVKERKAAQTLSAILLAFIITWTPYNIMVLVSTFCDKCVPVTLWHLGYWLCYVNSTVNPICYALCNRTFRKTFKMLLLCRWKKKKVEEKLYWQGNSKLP
Sequence of 5-hydroxytryptamine receptor 1D (Homo sapiens) (P28221 whole entry): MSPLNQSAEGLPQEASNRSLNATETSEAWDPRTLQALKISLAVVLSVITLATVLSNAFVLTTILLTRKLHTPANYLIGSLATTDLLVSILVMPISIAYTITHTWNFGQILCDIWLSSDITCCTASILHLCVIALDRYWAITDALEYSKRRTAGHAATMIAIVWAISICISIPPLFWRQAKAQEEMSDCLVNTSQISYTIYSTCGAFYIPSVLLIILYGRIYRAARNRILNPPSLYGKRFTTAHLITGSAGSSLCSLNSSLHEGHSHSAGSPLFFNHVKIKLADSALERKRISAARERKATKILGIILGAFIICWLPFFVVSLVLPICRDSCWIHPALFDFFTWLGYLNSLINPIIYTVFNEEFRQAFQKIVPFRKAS
Sequence of Translocator protein (P30536 whole entry): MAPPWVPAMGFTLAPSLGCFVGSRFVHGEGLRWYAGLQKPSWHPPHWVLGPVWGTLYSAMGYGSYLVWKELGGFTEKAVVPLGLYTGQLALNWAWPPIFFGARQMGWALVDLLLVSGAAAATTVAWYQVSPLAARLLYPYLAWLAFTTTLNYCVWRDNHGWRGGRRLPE

COc1ccc(-c2c(C#N)c(C(=O)NN3CCCCC3)nn2-c2ccccc2I)cc1
< 50%: inhibition [1] | inhibition [2] | inhibition [3] | inhibition [4] | inhibition [5] | inhibition [6] | inhibition [7] | inhibition [8] | inhibition [9] | inhibition [10] | inhibition [11] | inhibition [12] | inhibition [13] | inhibition [14] | inhibition [15] | inhibition [16] | inhibition [17] | inhibition [18] | inhibition [19] | inhibition [20] | inhibition [21] | inhibition [22] | inhibition [23] | inhibition [24] | inhibition [25] | inhibition [26] | inhibition [27] | inhibition [28] | inhibition [29] | inhibition [30] | inhibition [31] | inhibition [32] | inhibition [33] | inhibition [34] | inhibition [35] | inhibition [36] | inhibition [37] | inhibition [38] | inhibition [39]

COc1ccc(-c2c(C#N)c(C(=O)NN3CCCCC3)nn2-c2ccccc2[125I])cc1
0.0034 µM: Ki (Cannabinoid receptor 1)
> 10 µM: Ki [40]
3.17 µM: Ki (Translocator protein)
0.0935 µM: Ki [41]
0.548 µM: Ki (Cannabinoid receptor 2)
1.5 µM: Ki (Mu-type opioid receptor)
1.48 µM: Ki [42]
